{
  "source": "paper PMC3798158",
  "about": "(Journal of medicinal chemistry, 2013)",
  "key": {"[1]": {"molecular_target": "GAPDH (Oryctolagus cuniculus, UniProt P46406)", "sequence (P46406 whole entry)": "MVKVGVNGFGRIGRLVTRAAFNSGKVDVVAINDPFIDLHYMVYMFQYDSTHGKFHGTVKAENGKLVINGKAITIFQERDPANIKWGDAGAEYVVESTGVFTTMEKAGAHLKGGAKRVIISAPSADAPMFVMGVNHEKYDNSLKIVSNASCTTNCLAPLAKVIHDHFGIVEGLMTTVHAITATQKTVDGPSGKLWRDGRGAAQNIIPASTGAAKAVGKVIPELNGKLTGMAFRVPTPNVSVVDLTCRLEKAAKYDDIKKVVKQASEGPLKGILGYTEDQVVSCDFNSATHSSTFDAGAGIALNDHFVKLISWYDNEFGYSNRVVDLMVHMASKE", "assay": "High resolution LC-MS of structural modifications of GAPDH tryptic peptides", "parameters": "species or system rabbit", "settings": "for Products, GAPDH tryptic peptide V232–R245 (Cys 244) / Products, GAPDH tryptic peptide I143–K159 (Cys 149, Cys 153): LC-MS after trypsin digest, 10 eq. where printed; for Product at Cys 281 of GAPDH (peptide G269–K306): mass spectrometric data extraction from reaction mixture", "in_short": "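Rabbit muscle GAPDH was incubated with test compound (10 equiv), then trypsin-digested at 20:1 (w/w, monomer:trypsin), 37 °C, 12−16 h, in 50 mM Tris-HCl, and quenched by freezing at −20 °C. Positive-ion Orbitrap, resolution 60000; Cys-peptide modifications were assigned by m/z.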"}, "[2]": {"molecular_target": "T1, rabbit muscle GAPDH (Oryctolagus cuniculus, UniProt P46406)", "T1 sequence (P46406 whole entry)": "as above", "assay": "In vitro inhibition of GAPDH", "type": "biochemical", "settings": "for GAPDH inhibition (in words): incubation of GAPDH"}, "[3]": {"molecular_target": "AhpC C165S (Salmonella typhimurium, UniProt P0A251, C166S)", "settings": "LC-MS after Asp-N digest, 10 eq. where printed"}, "[4]": {"molecular_target": "T1, rabbit muscle GAPDH", "assay": "Reversibility of GAPDH inhibition by DTT", "type": "biochemical", "settings": "for GAPDH enzyme activity after treatment / GAPDH enzyme activity restored after DTT incubation: 1 μM compound, 60 min; for GAPDH enzyme activity restored after DTT incubation: then DTT"}, "[5]": {"settings": "cited from earlier work; for t1/2 of HNO release: neutral conditions"}, "[6]": {"system": "myofilament", "settings": "sensitizing myofilament responsiveness to calcium; cited from earlier work"}, "[7]": {"assay": "Stopped-flow UV-vis kinetic decomposition", "type": "physicochemical", "settings": "compared with AS"}, "[8]": {"system": "STAT3", "settings": "similar to AS; cited from earlier work"}},
  "note": "Entries after “also recorded” stand apart in the source; their conditions may differ. Where a name gives a salt, the structure may show the parent alone. Read-outs that look alike come from different tables or passages of the source.",
  "data": [
    {"compound": "O=Nc1ccccc1", "note": "[Nitrosobenzene, nitrosobenzene]", "values": [
      {"measurement": "Products, GAPDH tryptic peptide V232–R245 (Cys 244)", "setting": "[1]", "value": "Sulfinic acid"},
      {"measurement": "IC50", "setting": "[2]", "value": 230, "unit": "nM"},
      {"measurement": "Products, C165S AhpC Asp-N peptide D41–G51 (Cys 46)", "setting": "[3]", "value": "Sulfinic acid"}
    ]},
    {"compound": "N[C@@H](CCC(=O)N[C@@H](CSN=O)C(=O)NCC(=O)O)C(=O)O", "note": "[GSNO, S-nitrosoglutathione]", "values": [
      {"measurement": "DTT reversibility of GAPDH inhibition (in words)", "setting": "[4]", "value": "completely DTT reversible"},
      {"measurement": "Products, GAPDH tryptic peptide V232–R245 (Cys 244)", "setting": "[1]", "value": "Nitrosylated product"},
      {"measurement": "GAPDH inhibition (in words)", "setting": "[2]", "value": "inhibition of enzyme activity"},
      {"measurement": "Products, C165S AhpC Asp-N peptide D41–G51 (Cys 46)", "setting": "[3]", "value": "Nitrosylated Product"}
    ]},
    {"compound": "CC(=O)OC1(N=O)CCCCC1", "note": "[compound 1, 1-Nitrosocyclohexyl acetate]", "values": [
      {"measurement": "GAPDH enzyme activity after treatment", "setting": "[4]", "value": "5 % of control"},
      {"measurement": "GAPDH enzyme activity restored after DTT incubation", "setting": "[4]", "value": "12 % of control"},
      {"measurement": "t1/2 of HNO release", "setting": "[5]", "value": 13.3, "unit": "h"},
      {"measurement": "Products, GAPDH tryptic peptide I143–K159 (Cys 149, Cys 153)", "setting": "[1]", "value": "Internal disulfide; RSSR"},
      {"measurement": "Products, GAPDH tryptic peptide V232–R245 (Cys 244)", "setting": "[1]", "value": "Sulfinic acid"},
      {"measurement": "Product at Cys 281 of GAPDH (peptide G269–K306)", "setting": "[1]", "value": "sulfinic acid"},
      {"measurement": "effect on myocardial contractility", "setting": "[6]", "value": "enhances myocardial contractility more potently than AS"},
      {"measurement": "Products, C165S AhpC Asp-N peptide D41–G51 (Cys 46)", "setting": "[3]", "value": "Sulfinic acid"}
    ]},
    {"compound": "Sodium trioxidinitrate [AS]", "values": [
      {"measurement": "GAPDH enzyme activity after treatment", "setting": "[4]", "value": "23 % of control"},
      {"measurement": "GAPDH enzyme activity restored after DTT incubation", "setting": "[4]", "value": "51 % of control"},
      {"measurement": "rate constant of decomposition to HNO and nitrite", "setting": "[5]; pH 7, 37 °C", "value": 0.005, "unit": "s⁻¹"},
      {"measurement": "Products, GAPDH tryptic peptide I143–K159 (Cys 149, Cys 153)", "setting": "[1]", "value": "Internal disulfide; RSSR"},
      {"measurement": "Products, GAPDH tryptic peptide V232–R245 (Cys 244)", "setting": "[1]; listed as 14N AS", "value": "Sulfinamide; also recorded: Sulfinic acid"},
      {"measurement": "Product at Cys 281 of GAPDH (peptide G269–K306)", "setting": "[1]", "value": "sulfinamide"},
      {"measurement": "Products, C165S AhpC Asp-N peptide D41–G51 (Cys 46)", "setting": "[3]; listed as 14N AS", "value": "Sulfinamide; also recorded: Sulfinic acid"}
    ]},
    {"compound": "Diethylammonium-1- (N,N-diethylamino) diazen-1-ium- 1,2-diolate [DEANO]", "values": [
      {"measurement": "Products, GAPDH tryptic peptide V232–R245 (Cys 244)", "setting": "[1]", "value": "Nitrosylated product"},
      {"measurement": "GAPDH inhibition (in words)", "setting": "[2]", "value": "inhibition of enzyme activity"}
    ]},
    {"compound": "O=NC1(OC(=O)C(F)(F)F)CCCCC1", "note": "[compound 3, 1-Nitrosocyclohexyl trifluoroacetate]", "values": [
      {"measurement": "HNO release rate relative to AS", "setting": "[7]", "value": "over 1000 times faster"},
      {"measurement": "Products, GAPDH tryptic peptide I143–K159 (Cys 149, Cys 153)", "setting": "[1]", "value": "Internal disulfide; RSSR"},
      {"measurement": "Products, GAPDH tryptic peptide V232–R245 (Cys 244)", "setting": "[1]", "value": "Sulfinamide,; also recorded: Sulfinic acid"}
    ]},
    {"compound": "CC(C)(C)C(=O)OC1(N=O)CCCCC1", "note": "[compound 2, 1-nitrosocyclohexyl pivalate]", "values": [
      {"measurement": "effect on STAT3 activation", "setting": "[8]", "value": "blocks STAT3 activation"},
      {"measurement": "t1/2 of HNO release", "setting": "[5]", "value": 37.8, "unit": "h"},
      {"measurement": "Products, GAPDH tryptic peptide I143–K159 (Cys 149, Cys 153)", "setting": "[1]", "value": "Internal disulfide; RSSR"},
      {"measurement": "Products, GAPDH tryptic peptide V232–R245 (Cys 244)", "setting": "[1]", "value": "Sulfinic acid"},
      {"measurement": "effect on myocardial contractility", "setting": "[6]", "value": "no effect"},
      {"measurement": "Products, C165S AhpC Asp-N peptide D41–G51 (Cys 46)", "setting": "[3]", "value": "Sulfinic acid"}
    ]},
    {"compound": "O=S(=O)(NO)c1ccccc1Br", "note": "[o-Bromo-Piloty’s Acid]", "values": [
      {"measurement": "Products, GAPDH tryptic peptide I143–K159 (Cys 149, Cys 153)", "setting": "[1]", "value": "Internal disulfide; RSSR"},
      {"measurement": "Products, GAPDH tryptic peptide V232–R245 (Cys 244)", "setting": "[1]", "value": "Sulfinamide; also recorded: Sulfinic acid"},
      {"measurement": "Products, C165S AhpC Asp-N peptide D41–G51 (Cys 46)", "setting": "[3]", "value": "Sulfinamide; also recorded: Sulfinic acid"}
    ]}
  ]
}
